Test results as given in ChEMBL document CHEMBL4680074, “Structure and Property Guided Design in the Identification of PRMT5 Tool Compound EPZ015666” (ACS Med Chem Lett, 2016).

Key:
PRMT5/MEP50 complex = PRMT5/MEP50 complex (Homo sapiens, UniProt O14744); experiment: Inhibition of human full length FLAG-tagged PRMT5/human His6-tagged MEP50 expressed in baculovirus-infected Sf9 cells assessed as reduction in tritium incorporation into peptide substrate using human Histone H4 (1 to 15 residues) and [3H]SAM as substrate preincubated with enzyme and H4 for 30 mins followed by [3H]SAM addition and measured after 120 mins by radioactive flashplate assay
Chain of PRMT5/MEP50 complex (O14744 whole entry, the tested form may be a part): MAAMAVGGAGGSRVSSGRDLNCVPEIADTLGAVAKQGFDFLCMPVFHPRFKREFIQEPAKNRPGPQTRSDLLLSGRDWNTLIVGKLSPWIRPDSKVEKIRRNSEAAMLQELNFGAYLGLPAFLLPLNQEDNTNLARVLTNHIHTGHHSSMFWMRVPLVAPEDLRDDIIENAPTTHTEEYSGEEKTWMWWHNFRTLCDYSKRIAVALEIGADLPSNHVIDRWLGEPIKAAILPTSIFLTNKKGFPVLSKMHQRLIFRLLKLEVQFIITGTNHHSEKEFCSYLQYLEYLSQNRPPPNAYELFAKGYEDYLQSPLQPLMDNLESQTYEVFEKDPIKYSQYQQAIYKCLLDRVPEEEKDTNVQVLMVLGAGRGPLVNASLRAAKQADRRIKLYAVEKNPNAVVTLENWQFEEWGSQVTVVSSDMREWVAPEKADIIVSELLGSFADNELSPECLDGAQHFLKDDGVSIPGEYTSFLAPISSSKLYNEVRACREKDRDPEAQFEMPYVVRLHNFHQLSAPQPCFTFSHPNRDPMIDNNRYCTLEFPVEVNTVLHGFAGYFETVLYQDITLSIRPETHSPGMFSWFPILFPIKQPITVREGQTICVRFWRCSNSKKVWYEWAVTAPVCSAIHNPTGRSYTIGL
Chain of PRMT5/MEP50 complex (Q9BQA1 whole entry, further chain, the tested form may be a part): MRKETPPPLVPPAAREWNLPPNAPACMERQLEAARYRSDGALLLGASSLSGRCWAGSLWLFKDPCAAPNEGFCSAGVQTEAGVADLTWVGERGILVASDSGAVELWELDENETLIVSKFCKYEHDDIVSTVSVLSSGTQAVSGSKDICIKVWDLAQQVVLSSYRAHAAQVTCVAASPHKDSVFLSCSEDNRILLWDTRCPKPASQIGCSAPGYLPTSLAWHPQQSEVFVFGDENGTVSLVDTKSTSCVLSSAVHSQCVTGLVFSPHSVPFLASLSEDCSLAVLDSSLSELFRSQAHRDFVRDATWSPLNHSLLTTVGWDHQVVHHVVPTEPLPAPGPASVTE

[1] = target: Protein arginine N-methyltransferase 5 (Homo sapiens, UniProt O14744); experiment: Inhibition of PRMT5 in human Z138 cells assessed as reduction in symmetrical dimethylation of arginine containing substrate using SmD3 as substrate incubated for 4 days by In-cell western assay; assay type: cell-based
Chain of Protein arginine N-methyltransferase 5 (O14744 whole entry): as the sequence (O14744 whole entry, the tested form may be a part) above

Z-138 = experiment: Antiproliferative activity against human Z138 cells incubated for 5 days by cell titer-glo assay; assay type: functional, cell-based; details: Z-138, 120 h
[2] = Protein binding in CD-1 mouse plasma; assay type: ADME, cell-free; details: read-out: PPB (converted)
[3] = Time during which unbound drug concentration exceeds IC90 for inhibition of PRMT5 in human Z138 cells in CD-1 mouse at 100 mg/kg, po; assay type: organism-based; details: in vivo
Procedure, shortened: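 Male CD-1 mice received single oral doses of 10 and 100 mg/kg, and plasma concentration was profiled over time. Unbound concentration was compared with the cellular methyl-mark IC90 after correction for plasma protein binding in mouse plasma. The value is the time this unbound level stayed at or above that IC90.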

Structure (SMILES)	IC50 (PRMT5/MEP50 complex) [nM]	IC50 [1] [nM]	IC50 (Z-138) [nM]	fraction unbound [2]	Time [3] [h]
OC(COc1cccc(CNC2CCCC2)c1)CN1CCc2ccccc2C1 (stereo not given)	326				
OC(COc1cccc(CNC2CCCC2)c1)CN1Cc2ccccc2C1 (stereo not given)	7450				
Cn1cnc2ccc(-c3ccnc(NCC(O)CN4CCc5ccccc5C4)c3)cc21 (stereo not given)	33	180	2100		
O=C(NC[C@@H](O)CN1CCc2ccccc2C1)c1cccc(-c2ccccn2)c1	95	406	18700		
O=C(NC[C@H](O)CN1CCc2ccccc2C1)c1cccc(NC2CCOCC2)c1	18	13	384		
O=C(COc1cccc2cccnc12)NC[C@@H](O)CN1CCc2ccccc2C1	11	16	451		
O=C(COc1cccc2cccnc12)NC[C@H](O)CN1CCc2ccccc2C1	144	327	12600		
O=C(NC[C@H](O)CN1CCc2ccccc2C1)c1cccc(-c2ccccn2)c1	13	32	890		
Cn1cnc2ccc(-c3cccc(OCC(O)CN4CCc5ccccc5C4)c3)cc21 (stereo not given)	73	435	4260		
COc1cc2c(cc1OC)CN(CC(O)COc1cccc(CNC3CCCC3)c1)CC2 (stereo not given)	> 50000				
O=C(NC[C@H](O)CN1CCc2ccccc2C1)c1cc(NC2COC2)ncn1				0.7	12
O=C(NC[C@H](O)CN1CCc2ccccc2C1)c1ccnc(NC2CCC2)c1			62		
CN(Cc1ccccc1)CC(O)COc1cccc(CNC2CCCC2)c1 (stereo not given)	26800				
OC(COc1cccc(CNC2CCCC2)c1)CN1CCc2ccncc2C1 (stereo not given)	> 50000				
O=C(COc1cccc2cccnc12)NCC(O)CN1CCc2ccccc2C1 (racemic)	23	36	428		
O=C(NCC(O)CN1CCc2ccccc2C1)c1cccc(-c2ccccn2)c1 (racemic)	13	37	1680		
